HDAC3 inhib – HDAC3 deacetylase inhibitors, primary screen, biochemical, fluorescence, cell-free homogeneous | inhibition, % at 8.3 µM | recombinant HDAC3, fluorogenic peptide/trypsin coupled | 320,000 tested, 0.15% active; in the data active = inhibition above about 26%, passing the limit was not always enough; inconclusive = no clear call, values can overlap the other calls
RanGTP-Impb inh – inhibitors of RanGTP-importin-beta interaction, primary screen, biochemical, FRET, CFP-Ran, YFP-importin-beta, homogeneous; 300,000 tested, 1.1% active; inhibition, % (no concentration beside the values); cell-free CFP-Ran/YFP-importin-beta FRET ratio;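 active = more than half of the replicate wells show a fall in the fluorescence ratio signal beyond about 16%, limit read from the data, passing the limit was not always enough; inconclusive = exactly half of the replicate wells pass the set limit; inactive = fewer than half of replicates pass the limit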
Runt-SMMHC FRET – inhibitors of RUNX1 Runt–CBFb-SMMHC binding, primary screen, biochemical, FRET, Cerulean-Runt, Venus-CBFb-SMMHC, uHTS; Cerulean-Runt/Venus-CBFb-SMMHC FRET ratio 530/480, 1 h; 220,000 tested, 0.74% active; AID 1434, 2008; inhibition, % at 20 µM; Runt-related transcription factor 1 (Homo sapiens) + Core-binding factor subunit beta …;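 active = mean inhibition across duplicate retests at 20 µM reaching about 50%, limit read from the data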;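 also: inhibitors lower the FRET ratio by blocking Runt binding to CBFb-SMMHC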
CaV13 FRET inh – Primary screen for inhibitors of IQ motif and Ca2+-dependent inactivation inhibitor domain binding in CACNA1D, Förster resonance energy transfer in living cells, …. HEK cells, CFP/YFP FRET ICDI-IQ, plate reader, 10 min; percent FRET-ratio fall versus neutral wells. inhibition, % at 12.3 µM. 340,000 tested, 0.098% active. AID 743397;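 active = mean replicate inhibition of at least 30% and at least 1% of replicates passing that level; inconclusive = only one of the two criteria is met; inactive = neither criterion is met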
LANA-H2A inh – blockers of LANA interaction with H2A/H2B – biochemical, FP readout, HTS, primary screen. 320,000 tested, 0.6% active. inhibition, % (test concentration not listed). AID 2629, 2010. Protein LANA1 (Human herpesvirus 8 type P (isolate GK18)), Q9QR71. cell-free LANA-H2A/H2B peptide, fluorescence polarization; in the data active = inhibition mostly above about 10%, no sharp cut-off; inactive = mostly below about 6.7%
Target sequence (Q9QR71 whole entry, looked up): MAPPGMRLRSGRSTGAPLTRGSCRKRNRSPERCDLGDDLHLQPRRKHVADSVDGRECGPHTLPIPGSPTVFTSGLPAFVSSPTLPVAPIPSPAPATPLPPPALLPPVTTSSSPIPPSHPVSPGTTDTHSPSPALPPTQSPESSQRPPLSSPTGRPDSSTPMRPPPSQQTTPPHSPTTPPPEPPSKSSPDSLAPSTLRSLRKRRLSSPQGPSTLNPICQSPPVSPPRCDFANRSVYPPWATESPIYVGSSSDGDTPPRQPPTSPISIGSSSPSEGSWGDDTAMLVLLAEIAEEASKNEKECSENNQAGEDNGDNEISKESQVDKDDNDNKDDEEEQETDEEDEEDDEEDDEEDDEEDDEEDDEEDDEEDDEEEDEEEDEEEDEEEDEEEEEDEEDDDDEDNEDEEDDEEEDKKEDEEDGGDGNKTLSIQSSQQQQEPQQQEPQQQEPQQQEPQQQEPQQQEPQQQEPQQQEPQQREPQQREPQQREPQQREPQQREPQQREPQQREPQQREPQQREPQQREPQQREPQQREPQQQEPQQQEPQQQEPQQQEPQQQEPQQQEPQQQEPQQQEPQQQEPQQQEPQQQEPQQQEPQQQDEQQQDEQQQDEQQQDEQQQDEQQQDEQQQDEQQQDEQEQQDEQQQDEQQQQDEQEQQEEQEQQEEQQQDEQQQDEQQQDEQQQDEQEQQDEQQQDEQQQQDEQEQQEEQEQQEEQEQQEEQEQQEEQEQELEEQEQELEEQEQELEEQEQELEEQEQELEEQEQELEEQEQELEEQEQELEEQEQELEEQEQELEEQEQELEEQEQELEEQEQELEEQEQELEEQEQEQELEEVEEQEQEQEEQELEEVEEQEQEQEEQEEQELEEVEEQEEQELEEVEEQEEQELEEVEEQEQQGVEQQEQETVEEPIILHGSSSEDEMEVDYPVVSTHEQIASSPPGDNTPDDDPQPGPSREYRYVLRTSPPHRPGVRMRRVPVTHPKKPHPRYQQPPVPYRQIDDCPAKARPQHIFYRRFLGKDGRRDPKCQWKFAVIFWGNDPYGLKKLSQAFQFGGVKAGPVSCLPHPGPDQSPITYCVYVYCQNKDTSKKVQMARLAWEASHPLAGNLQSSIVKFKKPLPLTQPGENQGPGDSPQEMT
Runt-CBFb FRET – inhibitors of RUNX1 Runt–CBFb binding, primary screen, biochemical, FRET, Cerulean-Runt, Venus-CBFb, uHTS; Runt-related transcription factor 1 (Homo sapiens) + Core-binding factor subunit beta …; AID 1496, 2009; inhibition, % at 20 µM; Cerulean-Runt/Venus-CBFb FRET ratio 530/480, 1 h; 220,000 tested, 0.46% active;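 active = inhibition over about 50% at 20 µM in the single-dose screen, limit read from the data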
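Reagent – Venus-CBFb binding partner, 100 nM · Assay system – Cerulean-tagged RUNX1 Runt domain (FRET donor) fusion protein · Input – 100 nM per protein · Incubation – two 1 h room-temperature incubations shielded from light · Measured by – FRET fluorescence · Medium – Tris buffer pH 7.5 with salts and BSA · Benchmarks – unlabeled CBFb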
RUNX1 CBFb TR – inhibitors of RUNX1 Runt–CBFb binding, biochemical, TR-FRET; shares compounds with Runt-CBFb FRET; TR-FRET RUNX1 Runt domain-CBFb binding; inhibition, % at 20 µM; 480 tested, 20% active; in the data active = inhibition above about 40%
Numbers stand for hits. Compounds with a hit are over-represented: about 1.9% of the library has one in this group of screens.

What do the screens show for `Cc1cc(C)c(NC(=S)NCC2CCN(C(C)c3ccccc3)C2)c(C)c1` (stereo not given)?
HDAC3 inhib: inactive; RanGTP-Impb inh: inactive; Runt-SMMHC FRET: inactive; CaV13 FRET inh: inactive; LANA-H2A inh: inactive; Runt-CBFb FRET: 54; RUNX1 CBFb TR: inactive

What do the screens show for `O=C1C(Cl)=C(Nc2ccc3cn[nH]c3c2)C(=O)c2ccccc21`?
HDAC3 inhib: inactive; RanGTP-Impb inh: inactive; Runt-SMMHC FRET: inactive; CaV13 FRET inh: inactive; LANA-H2A inh: inactive; Runt-CBFb FRET: 51.2; RUNX1 CBFb TR: inactive

Results for CC1(C)CC(=O)C(C(N)=NC(=O)c2ccccc2)=C(O)C1 ?
HDAC3 inhib: inactive; RanGTP-Impb inh: inactive; Runt-SMMHC FRET: inactive; CaV13 FRET inh: inactive; LANA-H2A inh: inactive; Runt-CBFb FRET: inactive

How did CC(=O)Nc1cccc(-c2csc(C(C)(O)c3ccccc3)n2)c1 (stereo not given) do in these assays?
CaV13 FRET inh: inactive

How did COc1ccc(-c2csc(NC(=O)CSc3ccc(Br)cc3)n2)c(OC)c1 do in these assays?
RanGTP-Impb inh: inactive; Runt-SMMHC FRET: inactive; CaV13 FRET inh: inactive; LANA-H2A inh: inactive; Runt-CBFb FRET: inactive

How did CC1CC/C(=N/Nc2ccccc2)C(=O)N1 (stereo not given) do in these assays?
HDAC3 inhib: inactive; RanGTP-Impb inh: inactive; Runt-SMMHC FRET: inactive; CaV13 FRET inh: inactive; LANA-H2A inh: inactive; Runt-CBFb FRET: 51; RUNX1 CBFb TR: inactive

How did Nc1nc2ccc(S(=O)(=O)N3CCCCC3)cc2s1 do in these assays?
HDAC3 inhib: inactive; RanGTP-Impb inh: inactive; Runt-SMMHC FRET: inactive; CaV13 FRET inh: inactive; LANA-H2A inh: inactive; Runt-CBFb FRET: 56; RUNX1 CBFb TR: inactive

How did Cc1cc(C(=O)OC(C(=O)Nc2ccc(C)c(Cl)c2)c2ccccc2)c(C)o1 (stereo not given) do in these assays?
HDAC3 inhib: inactive; RanGTP-Impb inh: inactive; Runt-SMMHC FRET: inactive; CaV13 FRET inh: inactive; LANA-H2A inh: inactive; Runt-CBFb FRET: 64.6; RUNX1 CBFb TR: inactive

Results for CCCOC(=O)C1=C(C)NC2=C(C(=O)CC(C)(C)C2)C1c1cccnc1 (stereo not given) ?
HDAC3 inhib: inactive; RanGTP-Impb inh: inconclusive; Runt-SMMHC FRET: 127; CaV13 FRET inh: inactive; LANA-H2A inh: inactive; Runt-CBFb FRET: 63; RUNX1 CBFb TR: inactive

What do the screens show for `O=C(CSc1nnc(CNC(=O)c2ccco2)o1)Nc1nc2ccccc2s1`?
HDAC3 inhib: inactive; RanGTP-Impb inh: inactive; Runt-SMMHC FRET: inactive; CaV13 FRET inh: inactive; LANA-H2A inh: inactive; Runt-CBFb FRET: 56; RUNX1 CBFb TR: 64

Results for CN1c2ccsc2C(O)=C(C(=S)Nc2ccc(F)c(Cl)c2)S1(=O)=O ?
HDAC3 inhib: inactive; RanGTP-Impb inh: 124; CaV13 FRET inh: inactive; LANA-H2A inh: inactive; Runt-CBFb FRET: 85; RUNX1 CBFb TR: inactive

What do the screens show for `O=[N+]([O-])c1cccc(N=Cc2sc3ccccc3c2O)c1`?
HDAC3 inhib: inactive; RanGTP-Impb inh: inactive; Runt-SMMHC FRET: 87; CaV13 FRET inh: inactive; LANA-H2A inh: inactive; Runt-CBFb FRET: inactive

How did COc1ccc(CCNC(=O)c2cc(=O)[nH]c3ccccc23)cc1 do in these assays?
HDAC3 inhib: inactive; RanGTP-Impb inh: inactive; CaV13 FRET inh: inactive; LANA-H2A inh: inactive

Results for Cc1cccnc1Nc1nc(-c2ccc(O)c(O)c2)cs1 ?
HDAC3 inhib: inactive; RanGTP-Impb inh: inactive; Runt-SMMHC FRET: 52; CaV13 FRET inh: inactive; LANA-H2A inh: inactive; Runt-CBFb FRET: 65; RUNX1 CBFb TR: inactive

What do the screens show for `COc1ccc(NC(=O)CSc2nnc(Cc3ccc(C)cc3)c(=O)n2N)cc1`?
HDAC3 inhib: inactive; RanGTP-Impb inh: inactive; CaV13 FRET inh: inactive; LANA-H2A inh: inactive

What do the screens show for `N#C/C(=C\c1ccco1)C(=O)Nc1cccc2ncccc12`?
HDAC3 inhib: inactive; RanGTP-Impb inh: inactive; Runt-SMMHC FRET: inactive; CaV13 FRET inh: 41; LANA-H2A inh: inactive; Runt-CBFb FRET: 61; RUNX1 CBFb TR: inactive

Results for CCOc1ccccc1N(CC(=O)NCC1CCCO1)C(=O)CNS(=O)(=O)c1ccccc1 (stereo not given) ?
HDAC3 inhib: inactive; RanGTP-Impb inh: inactive; Runt-SMMHC FRET: inactive; LANA-H2A inh: inactive; Runt-CBFb FRET: inactive

What do the screens show for `O=C(CN1C(=O)COc2ccccc21)NCCCN1CCc2ccccc2C1`?
HDAC3 inhib: inactive; RanGTP-Impb inh: inactive; Runt-SMMHC FRET: inactive; CaV13 FRET inh: inactive; LANA-H2A inh: inactive; Runt-CBFb FRET: inactive

What do the screens show for `CCOC(=O)C1=C(C)N(c2ccc(C)cc2)C(=O)/C1=C\c1ccc(O)c(OC)c1`?
HDAC3 inhib: inactive; RanGTP-Impb inh: inactive; Runt-SMMHC FRET: inactive; CaV13 FRET inh: inactive; LANA-H2A inh: inactive; Runt-CBFb FRET: 57; RUNX1 CBFb TR: inactive

What do the screens show for `CC(=O)c1ccc(OC(=O)CCc2nc3ccccc3s2)cc1`?
HDAC3 inhib: inconclusive; RanGTP-Impb inh: inactive; Runt-SMMHC FRET: inactive; CaV13 FRET inh: inactive; LANA-H2A inh: inactive; Runt-CBFb FRET: 59; RUNX1 CBFb TR: 42

How did O=C(O)C[C@@H]1C(=O)O[C@@H]2C(COC(=O)c3cc(O)c(O)c(O)c3)O[C@@H](OC(=O)c3cc(O)c(O)c(O)c3)[C@@H](OC(=O)c3cc(O)c(O)c4c3[C@H]1[C@H](O)C(=O)O4)[C@H]2OC(=O)c1cc(O)c(O)c(O)c1 (stereo not given in full) do in these assays?
Runt-SMMHC FRET: inactive; Runt-CBFb FRET: 51; RUNX1 CBFb TR: 49

Results for CC(NC(=O)Cn1cccc1C(=O)c1ccccc1)c1ccc2c(c1)OCCO2 (stereo not given) ?
HDAC3 inhib: inactive; RanGTP-Impb inh: inactive; Runt-SMMHC FRET: inactive; CaV13 FRET inh: inactive; LANA-H2A inh: inactive; Runt-CBFb FRET: inactive

Results for CC(=O)N1CCCC1C(=O)O (stereo not given) ?
CaV13 FRET inh: inactive

What do the screens show for `COc1cccc2cc(-c3ccnc(=S)[nH]3)oc12`?
HDAC3 inhib: inactive; RanGTP-Impb inh: inactive; Runt-SMMHC FRET: inactive; LANA-H2A inh: inactive; Runt-CBFb FRET: inactive

What do the screens show for `O=C(/C=C/c1ccccc1)c1ccccn1`?
HDAC3 inhib: inactive; RanGTP-Impb inh: 22.5; Runt-SMMHC FRET: inactive; CaV13 FRET inh: inactive; LANA-H2A inh: inactive; Runt-CBFb FRET: inactive
